PKD1 inh: blocks activity of human protein kinase D1; PKD1 kinase fluorescence polarization assay; inhibition, % (concentration not given with the values); hit rate 0.056% among 200,000; in the data active = inhibition above about 50%
Target sequence (Q15139 whole entry, looked up): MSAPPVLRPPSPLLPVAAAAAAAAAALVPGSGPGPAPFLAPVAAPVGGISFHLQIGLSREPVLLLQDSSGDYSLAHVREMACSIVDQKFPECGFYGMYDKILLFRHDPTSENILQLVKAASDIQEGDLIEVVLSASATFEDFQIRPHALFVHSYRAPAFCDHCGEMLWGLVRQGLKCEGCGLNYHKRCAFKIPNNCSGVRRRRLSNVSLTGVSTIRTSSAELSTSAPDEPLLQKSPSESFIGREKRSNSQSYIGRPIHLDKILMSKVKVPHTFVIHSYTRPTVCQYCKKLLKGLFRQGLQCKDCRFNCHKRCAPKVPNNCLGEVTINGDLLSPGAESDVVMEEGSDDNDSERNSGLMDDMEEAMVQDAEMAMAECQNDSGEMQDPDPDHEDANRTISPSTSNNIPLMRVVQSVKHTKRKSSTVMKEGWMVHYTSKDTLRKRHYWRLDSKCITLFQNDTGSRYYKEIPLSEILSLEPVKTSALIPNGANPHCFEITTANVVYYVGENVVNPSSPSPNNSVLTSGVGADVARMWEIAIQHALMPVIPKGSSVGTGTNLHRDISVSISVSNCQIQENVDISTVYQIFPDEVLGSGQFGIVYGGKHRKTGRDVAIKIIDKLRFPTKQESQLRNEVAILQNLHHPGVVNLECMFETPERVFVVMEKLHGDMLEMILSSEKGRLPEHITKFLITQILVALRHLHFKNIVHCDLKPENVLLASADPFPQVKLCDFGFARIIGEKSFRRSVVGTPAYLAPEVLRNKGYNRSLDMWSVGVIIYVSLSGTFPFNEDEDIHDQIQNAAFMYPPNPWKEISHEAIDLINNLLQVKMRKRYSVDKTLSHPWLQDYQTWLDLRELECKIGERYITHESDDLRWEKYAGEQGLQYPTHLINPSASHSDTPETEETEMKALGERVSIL
Rad51 HR inh: Rad51 (human) homologous recombination inhibition; hit rate 0.085% among 200,000; Q06609; hRad51 DNA strand exchange, fluorescence dequenching; inhibition, % at 10 µM;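 active = inhibition above 40% at the single screening dose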
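Material: human Rad51–ssDNA filaments; Probe or stimulus: labelled 47-mer dsDNA for strand exchange; Doses: single 10 µM dose; Incubation: 37 °C 15-min filament assembly, 30-min compound preincubation, 15-min exchange; Technique: FRET fluorescence dequenching, excitation 485 nm, emission 520 nm; Measure: Fluorescence-based percent inhibition, control- and blank-normalised; Benchmarks: plate control and blank wells.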
Cl transport mod: modulates chloride dependent transport by human KCC2. KCC2 cells, thallium flux FluoZin-2 fluorescence. hit rate 2.2% among 190,000. B-score of Tl+ flux slope (higher = more flux/activation; lower = inhibition) at 10 µM;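 active = thallium flux slope and its plate-corrected score both differing from the plate sample mean at a set confidence after two filtering rounds, in either direction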;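 note: slope of fluorescence scaled to starting intensity during 10 to 20 s after thallium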
ROMK primary: human ROMK K+ channel modulation, primary screen; P48048; Tet-inducible ROMK, thallium flux fluorescence; actives lie on both sides; AID 1918; B-score at 10 µM; hit rate 2% among 130,000;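 active = signal ratio slope over the read window, or its plate-corrected B-score, at least 3 SD from the plate mean, either direction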;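 note: B-score of the F/F0 ratio slope over 7 to 12 s after thallium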
KCC2 secondary: confirmation of human KCC2 transport modulators. shares compounds with Cl transport mod. HEK293-KCC2, thallium flux, FluoZin2 fluorescence; stronger effect = higher value. normalised thallium flux (F/F0 slope) at 10 µM. hit rate 15% among 3,700. AID 1713;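 active = thallium flux slope above the same plate's solvent-only control mean plus 3 SD; inconclusive = the two replicate wells disagree; inactive = no significant difference from solvent-only control wells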
KCC2 bumet counter: thallium flux despite bumetanide block in KCC2 cells, secondary assay 3; shares compounds with Cl transport mod; HEK293-KCC2 + bumetanide/ouabain, thallium flux FluoZin2; stronger effect = higher value; normalized thallium flux at 10 µM; hit rate 49% among 3,700;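 active = thallium entry rate above the same plate's blocked-transporter control wells by more than 3 SD; inconclusive = the two repeat wells disagree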;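 note: raw slope of fluorescence over initial fluorescence between 10 and 20 s after thallium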
KCC2 sec2: KCC2 (human) modulation, second secondary assay | shares compounds with Cl transport mod | hit rate 23% among 3,700 | normalized thallium flux at 10 µM | HEK293-KCC2, thallium flux FluoZin2 fluorescence; actives lie on both sides; F/F0 rise rate, 10–20 s post-thallium;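 active = thallium flux slope more than 3 SD above or below the plate's solvent-only control mean, mostly below; inconclusive = the two repeat wells disagreed; inactive = no significant shift from solvent-only controls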
HEK counter1: parental HEK flux effect, counter-screen | HEK293 parental cells, thallium flux FluoZin2, ouabain; baseline-ratio fluorescence slope, 10–20 s after thallium | shares compounds with Cl transport mod | hit rate 46% among 3,700 | AID 1716 | thallium flux rate (normalised fluorescence) at 10 µM;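 active = thallium flux rate significantly above the same plate's solvent-only control wells, beyond their mean plus 3 SD; inconclusive = the two replicate wells gave conflicting results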
KCC2 retest ouab: modulates human KCC2 on retest with ouabain; shares compounds with Cl transport mod; HEK293-KCC2, thallium flux FluoZin2 fluorescence; bidirectional: low = inhibitor, high = activator; raw Tl+ flux slope (below DMSO = inhibition, above = activation) at 10 µM; hit rate 48% among 3,700; AID 1717;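 active = thallium flux slope beyond 3 SD from same-plate DMSO control mean in most replicates, usually higher, sometimes lower; inconclusive = repeat tests gave conflicting results; inactive = no significant difference from controls in most replicates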;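 note: slope of initial-normalized fluorescence between seconds 10 and 20 after thallium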
HEK293 Tl flux2: counter-screen for KCC2 modulators: effect in parental HEK293 cells. shares compounds with Cl transport mod. thallium flux FluoZin-2 fluorescence slope. thallium flux slope at 10 µM. hit rate 33% among 3,700;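 active = thallium flux slope above the same plate's solvent-control mean plus 3 SD in both duplicate wells; inconclusive = duplicate wells that disagreed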;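 note: run without ouabain in cells lacking the KCC2 cotransporter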
A number is an active result; - = inactive; ? = inconclusive; . = no result shown. This is a sample that favours compounds with a hit; in the whole collection about 3% have one here.

SMILES	PKD1 inh	Rad51 HR inh	Cl transport mod	ROMK primary	KCC2 secondary	KCC2 bumet counter	KCC2 sec2	HEK counter1	KCC2 retest ouab	HEK293 Tl flux2
O=C(/C=C/c1ccc(Br)cc1)NC(=S)N1CCOCC1	-	-	8.68	-	-	0.0241	-	0.0169	0.031	0.019
COc1cc2[nH]c(=S)n(C3CCCC3)c(=O)c2cc1OC	-	-	24.5	-	?	0.0434	-	0.0171	0.0376	0.0104
CC1CCCCC12NC(=S)N(c1ccccc1)N2 (stereo not drawn)	.	-	8.1	-	?	0.022	-	0.016	-	0.012
Cn1cc(Br)c(C(=O)Nc2c(F)c(F)c(F)c(F)c2F)n1	-	-	-3.61	-	?	?	-	-	-	-
CC(NS(=O)(=O)c1ccccc1)C(c1cccs1)N1CCOCC1 (stereo not drawn)	-	-	-	-	.	.	.	.	.	.
O=C(Nc1ccc(S(=O)(=O)N2CCCC2)cc1)c1ccc(CN2CCOCC2)cc1	-	.	.	-	.	.	.	.	.	.
COCCNC(=O)CSc1nnc(-c2ccccc2F)n1Cc1ccccc1	-	-	-	-	.	.	.	.	.	.
Cc1cccc(C)c1NC1=NC(=S)N(c2ccc(C(=O)O)cc2)C12CCCCC2	-	-	-	-	.	.	.	.	.	.
Cc1ccc(C)c(N2CCN(C(=O)CCCn3c(=S)[nH]c4cc5c(cc4c3=O)OCO5)CC2)c1	-	-	3.4	.	-	0.016	-	0.01	?	-
COc1ccc(Cl)cc1N(C(=O)Nc1cccc(Cl)c1)C1=NCC(C)S1 (stereo not drawn)	-	.	-	-	.	.	.	.	.	.
CN1/C(=C\C(=O)COc2ccc3c(c2)OCO3)C(C)(C)c2ccccc21	-	.	-4	.	-	-	0.025	-	?	-
CCC1CCc2[nH]nc(C(=O)O)c2C1 (stereo not drawn)	-	-	4.28	-	-	-	-	-	-	-
C/C(=N\NC(=S)Nc1ccccc1C)c1cc2ccccc2o1	.	-	40.3	.	-	0.0473	0.0475	0.0431	0.0518	0.0346
O/N=C\c1cccn1-c1ccc(Br)cc1	-	-	.	-	-	-	-	-	-	-
CC(=O)c1cccc(NC(=S)NNC(=O)c2ccc(C)c([N+](=O)[O-])c2)c1	-	-	-	-	.	.	.	.	.	.
CCOc1ccc(Br)cc1S(=O)(=O)Nc1cccc(S(=O)(=O)N(C)C)c1	-	-	-	-	.	.	.	.	.	.
O=C(/C=C/c1ccccc1)Nc1ccc(Cl)cn1	-	-	-	-	.	.	.	.	.	.
CN(C)c1nc(=NCc2ccco2)ss1	.	-	45	.	0.037	0.06	-	?	0.052	?
CC(C)(C)OC(=O)[C@H](Cc1ccccc1)NC(=O)c1nc[nH]c1C(=O)N[C@@H](Cc1ccccc1)C(=O)OC(C)(C)C	.	-	3.41	.	-	-	-	-	-	-
COc1ccc(CN2CCC(CO)(Cc3cccc(C(F)(F)F)c3)CC2)cc1Cn1cccn1	-	-	-	-	.	.	.	.	.	.
Cc1ccc(Cn2c(SCCN3CCCCC3)nc3c2c(=O)n(C)c(=O)n3C)cc1	-	-	.	-	.	.	.	.	.	.
CCOC(=O)c1c(SC)[nH]c2c(Cl)cccc2c1=O	.	.	-	.	.	.	.	.	.	.
Cc1cc(NC(=O)CS(=O)(=O)c2cn(Cc3ccccc3Cl)c3ccccc23)no1	-	-	-2.9	.	-	-	?	0.006	0.015	?
Cc1cccc(-n2c(SCN3C(=O)c4ccccc4C3=O)nc3ccccc3c2=O)c1	-	-	-	.	.	.	.	.	.	.
COc1ccccc1/C=N/NC(=S)NCc1ccco1	.	.	-	-	.	.	.	.	.	.
SMILES	PKD1 inh	Rad51 HR inh	Cl transport mod	ROMK primary	KCC2 secondary	KCC2 bumet counter	KCC2 sec2	HEK counter1	KCC2 retest ouab	HEK293 Tl flux2
O=C(NC1CCCC1)c1ccccc1OCc1ccccc1	-	-	-3.64	-	-	?	-	0.00474	0.0152	-
O=C(NCCN1CCC(Cc2ccccc2)CC1)C1CCCN(S(=O)(=O)c2cnc[nH]2)C1 (stereo not drawn)	-	.	-4	.	-	-	-	-	-	-
CCc1c(O)nc(SCC(=O)Nc2ccccc2)n(-c2ccccc2)c1=O	-	-	-	.	.	.	.	.	.	.
CN1CCN(S(=O)(=O)c2cccc(C(=O)Nc3nc(-c4ccccc4)cs3)c2)CC1	-	.	-3.04	-	-	-	-	?	-	-
CCN1CCN(CC(O)COc2ccc3c(c2)CCC3)CC1 (stereo not drawn)	-	-	-	-	.	.	.	.	.	.
Fc1ccc(-c2csc(/C=C/c3ccc4c(c3)OCO4)n2)cc1	-	-	-	.	.	.	.	.	.	.
O=c1nc(Nc2ccccc2)oc2ccccc12	.	-	-	-	.	.	.	.	.	.
COc1ccccc1NC(=O)Cn1c(CCC(=O)O)ccc1-c1ccccc1	-	-	-	.	.	.	.	.	.	.
CSc1ccccc1NC(=S)N/N=C/c1cccn1Cc1cccc(C)c1	-	.	.	-	.	.	.	.	.	.
Cc1c(Cl)c([N+](=O)[O-])nn1CCCC(=O)N1CCN(c2ccccc2)CC1	-	-	-2.7	-	-	?	-	-	-	?
CC1(C)Cc2c(C#N)c(NCCc3ccccc3)nc(-c3ccco3)c2CO1	-	-	-	-	-	-	-	-	-	-
NC(=O)c1ccc(F)cc1	-	-	-	-	-	-	-	-	-	-
O=C(NC(=S)NCCO)c1sc2ccccc2c1Cl	-	-	3.7	-	-	0.011	-	0.015	-	-
Cc1nc(NCCCn2ccnc2)c2ccccc2n1	-	-	-	-	.	.	.	.	.	.
CN1C(=O)CC(N2CCN(CCN=CC3=C(O)CC(C)(C)CC3=O)CC2)C1=O (stereo not drawn)	-	-	-	-	.	.	.	.	.	.
CCCn1nc(Oc2nc(NCC)nc(NC(C)C)n2)ccc1=O	-	-	-4.38	.	-	-	-	-	-	-
CC1CN(C(=O)C2CC2)C(C)CN1C(=O)C1CC1 (stereo not drawn)	-	-	-	.	.	.	.	.	.	.
CCn1c(SCC(N)=O)nnc1-c1ccc(S(=O)(=O)N2CCN(C)CC2)cc1	-	-	3.71	-	-	-	-	?	-	?
CCCNC(=O)N1CCC(C(=O)c2cccc(F)c2)CC1	-	-	-	.	.	.	.	.	.	.
O=C(Nc1ccon1)c1cccc(S(=O)(=O)N2CCCCC2)c1	-	.	-	-	.	.	.	.	.	.
